HEK293 NFkB inh: lowers PMA/ionomycin-induced NF-kB signal in HEK293 cells; HEK-293 NF-kB luciferase reporter, luminescence; inhibition, % at 3 µM; hit rate 0.21% among 62,000;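 active means inhibition above the mean of all tested compounds plus 3 SD, cut at about 40% in these data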
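System – HEK-293 cells with stable firefly luciferase reporter driven by four HIV NF-kB elements · Doses – one dose, 3 µM · Schedule – 1 h compound pre-incubation, 16 h PMA/ionomycin at 37 °C · Technique – luminescence from luciferase substrate reagent · Measure – percent inhibition normalized per plate to DMSO and reference-inhibitor controls · Replicates – tested once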
M1 antagonist: M1 muscarinic receptor (rat) antagonism. AID 628. CHO-M1 cells, Fluo-4 calcium, ACh EC80 antagonist mode; active compounds read low. hit rate 3.4% among 64,000. P08482. B-score at 10 µM;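 active means calcium fluorescence response, raw or row-and-column corrected B-score, differing from the plate sample mean either way at a set confidence level, mostly lower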
Htt clearance: compounds clearing mutant huntingtin protein; hit rate 0.42% among 47,000; AID 853; inhibition, % at 1.5 µM; HeLa Exon1htt(103Q)mCFP, aggregate imaging; zero = plate's median compound well;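 active means inhibition of aggregate fluorescence above about 70%, also judged a hit by eye on the cell image, limit read from the data, passing the limit was not always enough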;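 further: cells exposed to compound for three days before fixation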
M1 agonist: activates the M1 muscarinic receptor; CHO-M1 cells, Fluo-4 calcium fluorescence, agonist mode; active compounds read high; B-score at 10 µM; hit rate 3% among 64,000; AID 626;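 active means fluorescence rise, raw or as B-score row- and column-corrected plate score, outside the 99.7% band of its plate's samples, either direction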
D1 mod: allosterically modulates the human D1 dopamine receptor. AID 641. HEK293 D1, CRE-luciferase, dopamine EC30 potentiation; actives deviate in either direction. hit rate 5.9% among 58,000. P21728. B-score at 10 µM;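 active means luminescence count or its row- and column-corrected plate score outside the 99.7% band of the plate's sample wells, on either side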
Target sequence (P21728 whole entry, looked up): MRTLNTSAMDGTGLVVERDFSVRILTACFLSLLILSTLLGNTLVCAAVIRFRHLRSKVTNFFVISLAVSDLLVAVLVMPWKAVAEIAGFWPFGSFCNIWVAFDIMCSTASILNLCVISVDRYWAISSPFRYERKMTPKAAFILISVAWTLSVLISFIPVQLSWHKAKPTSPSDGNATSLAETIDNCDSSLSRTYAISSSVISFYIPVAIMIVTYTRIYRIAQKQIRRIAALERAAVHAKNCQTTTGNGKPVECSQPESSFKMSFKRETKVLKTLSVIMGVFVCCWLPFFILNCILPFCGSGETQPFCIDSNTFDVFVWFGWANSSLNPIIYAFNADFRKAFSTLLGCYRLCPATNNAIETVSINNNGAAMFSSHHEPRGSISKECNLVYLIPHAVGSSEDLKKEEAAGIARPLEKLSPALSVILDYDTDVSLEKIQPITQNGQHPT
Jurkat tox 60K: reduces viability or proliferation of Jurkat cells. inhibition, % at 4 µM. Jurkat E6.1 viability, ATP luminescence, 48 h. hit rate 1.2% among 56,000. AID 463;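 active means inhibition above the mean inhibition of all tested compounds plus 3 SD, cut at about 28% in these data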
Hits are given with their value; - = inactive; . = no result given. Hits are enriched below; roughly 9.5% of the tested compounds scored in any of these assays.

SMILES	HEK293 NFkB inh	M1 antagonist	Htt clearance	M1 agonist	D1 mod	Jurkat tox 60K
CCCS(=O)(=O)c1nnnn1-c1cccc(OC)c1	-	-	.	-	-	101
Cc1nc(SC2C=CS(=O)(=O)C2)n[nH]1 (centres undefined)	.	-	.	-	-	.
Cn1c(=O)[nH]c(=O)c2c1nc(N1CCCCCC1)n2CCSc1nc2ccccc2[nH]1	-	-	.	-	-	-
COC(=O)c1cc2ccsc2n1CC(=O)N(C)C1CCCCC1	.	.	-	.	.	.
N#C/C(=C(/O)CN1CCOCC1)c1nc2ccccc2s1	-	-	77.1	-	-	-
CCCCOC(=O)Nc1cc(C(=O)OC)ccc1C(=O)OC	-	-	.	-	-7	-
Cc1cccc(N2CCN(C(=O)C3CCCN(S(=O)(=O)c4cccc5cccnc45)C3)CC2)c1C (centres undefined)	-	-	.	4.61	-	-
CCn1c(=O)c(C(=O)Nc2nc3ccccc3[nH]2)c(O)c2ccccc21	-	-	-	-	-	29.4
CCOC(=O)c1[nH]c2ccc(OC)cc2c1NC(=O)C(C)N1CCC2(CC1)OCCO2 (centres undefined)	-	-	-	-	-	-
CCC(C)c1ccc(NC(=O)C2CCN(c3ncccn3)CC2)cc1 (centres undefined)	.	.	-	.	.	.
CCOC(=O)N=S(=O)(Oc1ccc([N+](=O)[O-])cc1)c1ccccc1 (centres undefined)	.	.	78.3	.	.	.
COc1cccc(-c2nnc(SCC(=O)Nc3ccc(S(N)(=O)=O)cc3)n2C)c1	-	-	-	-	-	-
O=C(Cc1ccc(-n2cccc2)cc1)NCc1cccs1	-	-	-	-	-	70.9
CCCc1cc(=O)oc2cc(OCC(=O)OC)cc(OCC(=O)OC)c12	-	-	-	-	-	-
O=P(O)(CCc1ccncc1)CN1CCCCC1	-	-	-	-	-	-
Cc1cc2ncn(S(=O)(=O)N3CCOCC3)c2cc1C	-	-	70	-	.	-
CC(NC(=O)OC1CCCCC1)N1C(=O)C2C3C=CC(C3)C2C1=O (centres undefined)	-	-	-	-	-	-
CC(=O)Oc1cc2c(C(=O)NCc3ccncc3)c(C)oc2c2ccccc12	-	2.01	.	6.13	-	-
COCCn1c(=O)[nH]c2cc(C(=O)NCCN3CCN(c4cccc(Cl)c4)CC3)ccc2c1=O	-	-	.	-	-3.46	.
Cc1nnc(NCCc2ccccc2)n(N)c1=O	-	1.55	-	-	-	-
COCCOC(=O)c1[nH]c2c(c1C)C(=O)CC(c1ccco1)C2 (centres undefined)	-	-	.	-	-	92
CCO/C(C)=C1\C(=O)Nc2ccccc21	.	.	-	.	.	.
CSc1cccc(NC(=O)CN(c2cc(C)ccc2C)S(C)(=O)=O)c1	-	1.24	-	-	-	-
COc1ccc(-c2nnnn2-c2ccccc2OC)cc1	-	-	.	-	-	47.9
O=C(C1CCCN(S(=O)(=O)c2ccc(F)cc2)C1)N(Cc1cccs1)C1CC1 (centres undefined)	-	-	.	-	-	.
SMILES	HEK293 NFkB inh	M1 antagonist	Htt clearance	M1 agonist	D1 mod	Jurkat tox 60K
CCOC(=O)N1CCN(CC(O)c2ccc3c(c2)CCN3)CC1 (centres undefined)	-	-	.	-	-3.85	-
COc1cccc(CNC(=O)c2cc3oc4ccccc4c3n2C)c1OC	-	-	-	-	-	29.4
O=C(CSc1ncnc2c1nnn2-c1ccc(F)cc1)NCC1CCCO1 (centres undefined)	-	-	-	-	-	-
CNC(=O)CN(c1cc(C)ccc1C)S(C)(=O)=O	-	-	-	-	-	-
CCn1nnc(-c2ccccc2NS(=O)(=O)c2ccc(S(=O)(=O)N(C)C3CCCCC3)cc2)n1	.	.	-	.	.	.
Cc1ccc(-c2c(C)sc(=NC(=O)c3ccco3)n2C)cc1	.	.	-	.	.	.
N#CCSc1nc2cc(C(=O)N3CCCC3)ccc2c(=O)n1Cc1ccccc1	-	-	.	-	.	-
CCCCNc1ncnc2c1cnn2-c1ccccc1	-	-	-	-	-3.55	90.2
O=C(CSc1ncnc2c1oc1ccccc12)NCc1ccco1	-	-	-	-	-	-
Cc1nc2ccccc2n1CC(=O)NCc1ccccc1	-	-	.	-	-	41.4
O=c1n(-c2ccccc2)c(=O)n(Cc2ccccn2)n1Cc1ccccn1	-	-	.	-	.	-
CCOC(=O)N1CCN(S(=O)(=O)c2cc(C)c(C)cc2C)CC1	-	-	-	-	-	-
CCc1nc(SCC(=O)NCCc2ccc(OC)c(OC)c2)c2c(=O)n(C)c(=O)n(C)c2n1	-	-	.	-	-	-
CCOC(=O)C(C(C)=O)c1c(Br)c(O)c(O)c2c(C(=O)c3ccc(C)cc3)coc12 (centres undefined)	47.2	-	-	-	-	60.9
O=C(NC1CCCC1)c1cnn2c(C(F)(F)F)cc(-c3ccco3)nc12	-	-	-	-	-	.
COc1ccccc1-c1cc(C(=O)Nc2cc(C)nn2-c2ccccc2)no1	-	-	-	-	.	89.2
Cc1nc2c(-c3ccccc3)c(C)nn2c(C)c1CCC(=O)NCc1ccco1	-	-	.	-	-5.2	-
Cn1cnnc1SCc1nc(N)nc(Nc2ccccc2)n1	.	.	-	.	.	.
Cc1sc2nc(-c3cccs3)nc(N3CCCN(C)CC3)c2c1C	-	-2.21	.	-	-	-
Cc1cc(C(=O)NCCN2CCN(c3cccc(Cl)c3)CC2)n(-c2ccccc2)n1	-	-	.	-	-3.18	-
Cc1ccc(/C=[N+](/[O-])C2SC(=S)N(C)C2(C)C)cc1 (centres undefined)	.	.	-	.	.	.
CCOC(=O)c1[nH]c2c(c1C)C(=O)CC(c1ccco1)C2 (centres undefined)	41	-	.	-	-	100
O=C(CSc1nnc(COc2ccccc2)n1-c1ccccc1)c1cccs1	-	-	.	-	-	-
COCCOC(=O)C1=C(C)NC2=C(C(=O)CCC2)C1c1ccc2c(c1)OCO2 (centres undefined)	-	-	.	-	-	-
CC(CCc1ccccc1)NC(=O)c1nnc(Cc2ccc(Cl)cc2)o1 (centres undefined)	.	.	-	.	.	.
SMILES	HEK293 NFkB inh	M1 antagonist	Htt clearance	M1 agonist	D1 mod	Jurkat tox 60K
CCCCNc1ncnc2c1cnn2-c1ccc(Cl)cc1	-	-	.	-	-	86.1
Cc1c(C(=O)OCc2ccccc2)[nH]c2c1C(=O)CC(c1ccco1)C2 (centres undefined)	-	-	.	-	-	98
CCC(C)(C)NC(=O)C(c1ccc(C)cc1)N(Cc1cccnc1)C(=O)c1csnn1 (centres undefined)	.	.	-	.	.	.
CCN(c1cccc(C)c1)S(=O)(=O)c1cnc[nH]1	.	.	-	.	.	.
CC(C)c1ccc2oc(-c3cc(N)ccc3O)nc2c1	-	-	-	-	-3.9	-
Cc1ccn2cc(C(=O)Nc3ccc4c(c3)OCCO4)nc2c1	-	-	.	-	-4.49	-
CCn1c(=N)n(CCO)c2ccccc21	-	-	.	-	-4.09	-
O=C(Cn1ccc2ccccc2c1=O)NCCC(=O)Nc1ccc2c(c1)OCCO2	-	.	-	.	-	.
Cc1ccc(Cn2ccc(=O)c(OCc3c(Cl)cccc3Cl)c2C)cc1	.	.	-	.	.	.
c1ccc(-c2noc(-c3ccc4ccccc4c3)n2)nc1	75	-	.	-	-4.4	-
OCC(O)CN1CCN(c2ccccc2)CC1 (centres undefined)	.	-	.	-	-	.
